Shown are actives, neighbours in structure and some others; about 1.9% of the full set was active somewhere.
STEP inh: STEP phosphatase inhibitors, primary screen, biochemical, fluorescence intensity, uHTS; AID 588621, 2011; actives 0.25% (n = 360,000); recombinant STEP, OMFP fluorogenic substrate; inhibition, % at 20 µM;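 active means inhibition at 20 µM, scaled per plate between control wells, above about 37%, limit read from the data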
Target sequence (P54829 whole entry, looked up): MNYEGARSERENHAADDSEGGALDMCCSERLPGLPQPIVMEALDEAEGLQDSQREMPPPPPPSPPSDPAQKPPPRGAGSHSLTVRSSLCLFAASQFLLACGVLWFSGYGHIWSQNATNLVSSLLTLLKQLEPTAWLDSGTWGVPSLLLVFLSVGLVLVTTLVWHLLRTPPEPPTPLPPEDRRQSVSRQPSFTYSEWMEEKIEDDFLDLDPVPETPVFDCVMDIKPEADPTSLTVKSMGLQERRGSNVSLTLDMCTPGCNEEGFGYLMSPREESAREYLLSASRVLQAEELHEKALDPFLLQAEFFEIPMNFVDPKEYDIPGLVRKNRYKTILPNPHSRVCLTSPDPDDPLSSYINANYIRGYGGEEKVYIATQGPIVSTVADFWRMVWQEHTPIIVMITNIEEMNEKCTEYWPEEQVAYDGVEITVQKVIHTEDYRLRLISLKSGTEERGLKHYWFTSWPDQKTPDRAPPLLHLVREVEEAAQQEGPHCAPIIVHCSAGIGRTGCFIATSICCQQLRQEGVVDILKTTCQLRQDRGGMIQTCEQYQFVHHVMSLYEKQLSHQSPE
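Test system: STEP tyrosine phosphatase / Reagent: OMFP at 25 µM / Doses: 20 µM, 1% DMSO / Read-out: percent inhibition scaled to no-enzyme and uninhibited-enzyme controls, plate-pattern corrected / Detection: FITC-channel fluorescence of OMFP product / Medium: Bis-Tris buffer pH 6.0, 2.5 mM DTT, 0.005% Tween 20 / Schedule: 20 min at room temperature, dark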
PP1 inh: PP1-alpha phosphatase inhibitors, primary screen, counter-screen for PP5 inhibitor project, biochemical, fluorescence, OMFP substrate, single point. Serine/threonine-protein phosphatase PP1-alpha catalytic subunit (Homo sapiens), P62136. purified PP1alpha. inhibition, % at 6.7 µM. actives 0.9% (n = 320,000). AID 2235, 2010;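 active means inhibition above the mean inhibition of all tested compounds plus 3 SD, computed separately for each screening campaign, cut at about 15% in these data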
LMPTP block: LMPTP phosphatase inhibitors, primary screen, biochemical, fluorescence intensity, uHTS | Low molecular weight phosphotyrosine protein phosphatase (Homo sapiens), P24666 | recombinant LMPTP-A, OMFP fluorogenic substrate | inhibition, % at 20 µM | actives 0.22% (n = 360,000) | AID 651560, 2012;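 active means compounds that cut the enzyme signal by at least half of the control window in the single-dose screen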
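Test system: LMPTP-A phosphatase enzyme; input: 0.625 nM LMPTP-A final; reagent: OMFP substrate, 400 µM final; compound dosing: 20 µM single dose, 3% DMSO; incubation: 50 min dark incubation at room temperature; measured by: endpoint fluorescence intensity from OMFP dephosphorylation; measure: % inhibition relative to no-enzyme and uninhibited control wells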
PP5 inh: PP5 phosphatase inhibitors, primary screen, biochemical, fluorescence | purified PP5c, OMFP substrate fluorescence | actives 0.18% (n = 320,000) | Serine/threonine-protein phosphatase 5 (Homo sapiens), P53041 | inhibition, % at 6.7 µM;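 active means inhibition above the campaign's mean inhibition across all tested compounds plus 3 SD, cut at about 9.5% in these data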
Scp1 inh: Scp-1 phosphatase inhibitors, primary screen, biochemical, colorimetric, uHTS. Carboxy-terminal domain RNA polymerase II polypeptide A small phosphatase 1 (Homo …. Recombinant Scp1, phosphopeptide, malachite green phosphate absorbance. actives 0.88% (n = 340,000). AID 493091, 2011. inhibition, % at 20 µM;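 active means inhibition above about 50% at 20 µM, limit read from the data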
Target sequence (Q9GZU7 76-261 limits assumed): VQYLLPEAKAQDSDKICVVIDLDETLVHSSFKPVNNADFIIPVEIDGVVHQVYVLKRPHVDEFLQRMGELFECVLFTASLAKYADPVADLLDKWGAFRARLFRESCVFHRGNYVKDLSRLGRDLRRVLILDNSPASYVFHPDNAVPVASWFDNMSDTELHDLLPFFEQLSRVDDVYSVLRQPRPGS
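Test system: SCP-1 catalytic domain; Buffer or medium: Acidic Tris acetate buffer with magnesium and detergent; Also added: Phosphorylated 17-residue peptide substrate; Compound: single 20 µM dose, 1% DMSO; Schedule: enzyme reaction 45 min at room temperature, colour 5 min, stabilisation 30 min; Signal: Phosphate-binding colour reagent, absorbance read at 630 nm.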
Scp-1 conf: Scp-1 phosphatase inhibitors, retest, confirmation, biochemical, colorimetric, single concentration | shares compounds with Scp1 inh | AID 540281, 2011 | recombinant SCP-1 catalytic domain, phosphate release, malachite green absorbance | inhibition, % at 20 µM | actives 61% (n = 2,500)
Scp-1 MG ctr: colorimetric readout interference by compounds, confirmation, artefact control for Scp-1 inhibitor project, biochemical, single concentration; apparent inhibition (interference), % at 20 µM; AID 540313, 2011; Colorimetric interference counterscreen, malachite green absorbance 630 nm; 2,500 tested, under 10 active; shares compounds with Scp1 inh;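 further: compounds added after enzyme reaction finished so only phosphate colour detection is probed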
Scp-1 Tm shift: Scp-1 binding by thermal shift, confirmation, orthogonal assay for Scp-1 inhibitor project, biophysical, differential scanning fluorimetry; AID 540329, 2011; thermal shift relative to vanadate control, % at 40 µM; Recombinant SCP1, Sypro Orange thermal shift Tm; shares compounds with Scp1 inh; actives 25% (n = 1,500);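 active means substances whose mean melting-temperature shift, as a percentage of the reference inhibitor's shift, reaches about 5.3%, limit read from the data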
Large screens that a line does not name were inactive (follow-up assays come after a bar, where shown).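 How the source made its calls, unless noted: active means inhibition of at least 30% at 20 µM; inactive means the rest.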

COC(=O)C1(C(C[N+](=O)[O-])c2ccc(C)cc2)C(=O)NCC1c1ccco1 (stereo not drawn)	none
CCCn1c(=O)c(C(=O)OCC)c(O)c2cc(Br)ccc21	none
COCCN(C(=O)COC(=O)Cc1coc2cc3c(cc12)CCC3)c1c(N)n(Cc2ccccc2)c(=O)[nH]c1=O	Scp1 inh 67 | Scp-1 conf 55 | Scp-1 MG ctr inactive | Scp-1 Tm shift inactive
Cc1c(C(=O)O)oc2ccc(S(=O)(=O)NCCC3=CCCCC3)cc12	Scp1 inh 52 | Scp-1 conf inactive | Scp-1 MG ctr inactive
CCn1c(SCC(=O)N/N=C/C(C)=C\c2ccco2)nnc1-c1ccccc1	Scp1 inh 76.3 | Scp-1 conf 60.4 | Scp-1 MG ctr inactive | Scp-1 Tm shift inactive
COCCn1nnnc1C(C(C)C)N1CCSCC1 (stereo not drawn)	Scp1 inh 67 | Scp-1 conf inactive | Scp-1 MG ctr inactive
O=C(Nc1ccccc1)Nc1cc([N+](=O)[O-])ccc1F	none
Cc1cc(C=O)c(C)n1-c1ccc(Cl)c(C(=O)O)c1	STEP inh 66, Scp1 inh 74 | Scp-1 conf 76 | Scp-1 MG ctr inactive | Scp-1 Tm shift 6.2
CCCCC(NC(=O)Cc1c(C)c2cc3c(C)c(C)oc3c(C)c2oc1=O)C(=O)O (stereo not drawn)	none
C[C@H](CO)N1C[C@H](C)[C@@H](CN(C)C(=O)Nc2ccc(C(F)(F)F)cc2)Oc2ccc(NS(=O)(=O)c3cn(C)cn3)cc2C1=O	Scp1 inh 73.2 (no result: PP1 inh, PP5 inh) | Scp-1 conf inactive | Scp-1 MG ctr inactive
CCc1ccc(/C=C2/SC(=S)N(CCC(=O)Nc3cccc(C(=O)O)c3)C2=O)cc1	none
COC1OC(COC(=O)c2ccccc2)C(OC(=O)c2ccccc2)C1OC(=O)c1ccccc1 (stereo not drawn)	none
CCOc1cc(/C=C/c2cccc[n+]2C)ccc1O	Scp1 inh 72 | Scp-1 conf inactive | Scp-1 MG ctr inactive
CSc1cccc(N2CC(C(=O)Nc3cccc(S(=O)(=O)N4CCCC4)c3)CC2=O)c1 (stereo not drawn)	Scp1 inh 74 | Scp-1 conf 76 | Scp-1 MG ctr inactive | Scp-1 Tm shift inactive
Cc1cccc(N2CC(C(=O)Nc3cccc(S(=O)(=O)N4CCCCC4)c3)CC2=O)c1C (stereo not drawn)	none
Fc1ccc(CSc2nc3ncc(Br)cc3[nH]2)cc1	Scp1 inh 59 | Scp-1 conf 70 | Scp-1 MG ctr inactive | Scp-1 Tm shift inactive
O=c1c2ccccc2sn1-c1cccc(Cl)c1	none (no result: PP1 inh, PP5 inh, Scp1 inh)
CCCC(C)NC(=O)c1ccc(F)cc1 (stereo not drawn)	none
O=C(CSc1n[nH]c(C2CCCC2)n1)NC1CCCC1	Scp1 inh 64 | Scp-1 conf inactive | Scp-1 MG ctr inactive
CCCCC(CC)C1OCC(C[N+]2(C)CCOCC2)O1 (stereo not drawn)	none
Cc1cc(OCC[N+]2(C)CCCCC2)nc2ccccc12	Scp1 inh 102 | Scp-1 conf 90 | Scp-1 MG ctr inactive | Scp-1 Tm shift inactive
CCOC(=O)c1sc2nc(N3CCOCC3)c3c(c2c1N)CCC3	none
Cc1coc2c(C)c3oc(=O)c(CCC(=O)N[C@@H](C)C(=O)N[C@@H](Cc4ccccc4)C(=O)O)c(C)c3cc12	STEP inh 44, Scp1 inh 104 | Scp-1 conf 64 | Scp-1 MG ctr inactive | Scp-1 Tm shift inactive
C[C@H](CO)N1C[C@H](C)[C@@H](CN(C)Cc2ccc(-c3ccccc3)cc2)Oc2c(NS(=O)(=O)c3cn(C)cn3)cccc2C1=O	Scp1 inh 69.0 (no result: PP1 inh, PP5 inh) | Scp-1 conf inactive | Scp-1 MG ctr inactive
NC(=O)NC(=O)CC1S/C(=N/N=C2\CSC(=O)N2)NC1=O (stereo not drawn)	none
CCCCC[C@H](C)N1C[C@@H](COCc2ccccc2)Oc2cc(N3CCC[C@H]3COC)ccc2S1(=O)=O	none (no result: STEP inh, PP1 inh, PP5 inh, Scp1 inh)
COc1ccc(S(=O)(=O)N/N=C(/C)c2ccncc2)cc1OC	none (no result: PP1 inh, PP5 inh)
Cc1csc2nc(CNS(=O)(=O)c3cccnc3)cn12	none
O[C@@H](CNC[C@H](O)c1ccccc1)c1ccccc1	none
COc1cc(NC(=O)c2ccc3c(c2)C(=O)N(CCC(C)C)C3=O)c(C(=O)O)cc1OC	STEP inh 61.3, Scp1 inh 71.6 | Scp-1 conf 59.9 | Scp-1 MG ctr inactive | Scp-1 Tm shift 6.1
COCCCN(C(=O)c1cc(-c2ccco2)nc2ccccc12)c1c(N)n(Cc2ccccc2)c(=O)[nH]c1=O	Scp1 inh 64 | Scp-1 conf 47 | Scp-1 MG ctr inactive | Scp-1 Tm shift 5.4
Cc1cc(C)c2c(N)c(C(=O)c3ccccc3Cl)sc2n1	none
O=C(COc1cc(F)ccc1[N+](=O)[O-])Nc1cccc(Br)c1	none
O=C(Nc1ccc(N2CCN(C(=O)c3ccco3)CC2)cc1)c1ccc([N+](=O)[O-])cc1Cl	none
CC1(C)Cc2c(cnn2-c2ccccc2)C(NC(=O)C2(C(N)=O)CC2)C1 (stereo not drawn)	none
CN(CCOC(=O)/C=C/c1ccco1)Cc1ccccc1	Scp1 inh 66 | Scp-1 conf 53 | Scp-1 MG ctr inactive | Scp-1 Tm shift inactive
COc1ccc(NC(=O)CN(C)C(=O)c2cccc(-n3cccc3)c2)cc1	none (no result: Scp1 inh)
COc1cccc(C(=O)NC2CC(C)(C)NC(C)(C)C2)c1OC	none
CCOC(=O)C1=C(COC(=O)/C=C/c2ccc(OC)cc2)NC(=O)NC1C (stereo not drawn)	none (no result: PP1 inh, PP5 inh)
Cc1ccc(NC(=O)c2cc(S(=O)(=O)N3CCOCC3)cn2C)c(C)c1	none
Cc1ccccc1C(=O)Nc1ccc(C(=O)N/N=C/c2ccc(F)cc2)cc1	Scp1 inh 91 | Scp-1 conf inactive | Scp-1 MG ctr inactive
CCOc1ccccc1NC(=O)C1=C(C)NC(=S)NC1c1cccs1 (stereo not drawn)	Scp1 inh 64 | Scp-1 conf inactive | Scp-1 MG ctr inactive
COc1ccc(-c2cc(C(=O)OCC(=O)c3c(N)n(C)c(=O)n(C)c3=O)c3ccccc3n2)cc1	none
CC(=O)Nc1ccc2c(=O)n(-c3ccccc3)sc2c1	none (no result: PP1 inh, PP5 inh, Scp1 inh)
O=C1OC(/C=C/c2ccccc2)=NC/1=C/C=C/c1ccccc1	Scp1 inh 70 | Scp-1 conf inactive | Scp-1 MG ctr inactive
Cc1cc(=O)oc2ccc(OCC(=O)NCc3ccco3)cc12	none

Screening data from PubChem BioAssay.
